# Reference: ChEMBL document CHEMBL1142238, “Highly efficient ligands for dihydrofolate reductase from Cryptosporidium hominis and Toxoplasma gondii inspired by structural analysis” (J Med Chem, 2007)
# Legend:
# [1] = Inhibition of Cryptosporidium hominis DHFR-TS expressed in Escherichia coli
# [2] = molecular target: T1, Bifunctional dihydrofolate reductase-thymidylate synthase (Toxoplasma gondii, UniProt Q07422); experiment: Inhibition of Toxoplasma gondii DHFR-TS
# T1 sequence (Q07422 whole entry): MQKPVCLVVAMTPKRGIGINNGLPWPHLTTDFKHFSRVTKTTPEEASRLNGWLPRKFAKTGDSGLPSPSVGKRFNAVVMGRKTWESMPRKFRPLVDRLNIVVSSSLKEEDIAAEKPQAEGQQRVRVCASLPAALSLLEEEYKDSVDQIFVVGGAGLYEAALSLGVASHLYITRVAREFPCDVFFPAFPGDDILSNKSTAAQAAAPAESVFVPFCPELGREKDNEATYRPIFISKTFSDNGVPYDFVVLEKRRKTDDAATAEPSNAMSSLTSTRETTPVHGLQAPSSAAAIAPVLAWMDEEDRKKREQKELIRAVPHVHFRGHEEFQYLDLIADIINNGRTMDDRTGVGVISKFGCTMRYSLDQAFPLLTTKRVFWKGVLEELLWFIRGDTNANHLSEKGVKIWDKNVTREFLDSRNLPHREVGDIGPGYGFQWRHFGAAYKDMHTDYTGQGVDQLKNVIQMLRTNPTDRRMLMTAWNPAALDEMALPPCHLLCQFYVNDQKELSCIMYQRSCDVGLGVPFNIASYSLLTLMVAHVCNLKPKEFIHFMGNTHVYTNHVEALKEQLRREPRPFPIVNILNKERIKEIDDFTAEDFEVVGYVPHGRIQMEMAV
# [3] = test system: Cryptosporidium hominis; experiment: Ligand efficiency at Cryptosporidium hominis DHFR-TS
# Outline: (§1)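 Computed from the enzyme IC50 substituted for Kd: ΔG = (1.99 cal K^-1 mol^-1)(300 K)(ln IC50)(0.001 kcal/cal), divided by the number of non-hydrogen atoms.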
# [4] = molecular target: T2, Bifunctional dihydrofolate reductase-thymidylate synthase (Toxoplasma gondii) (UniProt Q07422); experiment: Ligand efficiency at Toxoplasma gondii DHFR-TS; outline: as §1
# T2 sequence (whole entry): T1 sequence (Q07422 whole entry)
# [5] = test system: Cryptosporidium hominis; experiment: Ligand efficiency at Cryptosporidium hominis DHFR-TS relative to TMP
# [6] = molecular target: T2, Bifunctional dihydrofolate reductase-thymidylate synthase (Toxoplasma gondii); experiment: Ligand efficiency at Toxoplasma gondii DHFR-TS relative to TMP
Structure (SMILES),IC50 [1],Activity [3],Activity [5],IC50 [2],Activity [4],Activity [6]
COc1cc(C(C#Cc2c(C)nc(N)nc2N)OC)cc(OC)c1OC (stereo unspecified),5 µM,–,–,0.55 µM,–,–
COc1cc(C(C)C#Cc2c(C)nc(N)nc2N)cc(OC)c1OC (stereo unspecified),0.169 µM,–,–,0.12 µM,–,–
COc1cc([C@@H](C)C#Cc2c(C)nc(N)nc2N)cc(OC)c1OC,0.038 µM,0.41,0.41,0.0014 µM,0.49,0.49
COc1cc(CC#Cc2c(C)nc(N)nc2N)cc(OC)c1OC,10.2 µM,0.29,0.29,0.88 µM,0.35,0.35
COc1cc(C(O)C#Cc2c(C)nc(N)nc2N)cc(OC)c1OC (stereo unspecified),141 µM,–,–,9.1 µM,–,–
COc1cc([C@H](C)C#Cc2c(C)nc(N)nc2N)cc(OC)c1OC,1.91 µM,–,–,0.013 µM,–,–
COc1cc(C(C)C#Cc2cnc(N)nc2N)cc(OC)c1OC (stereo unspecified),–,–,–,3.1 µM,–,–
CN(Cc1cnc2nc(N)nc(N)c2n1)c1ccc(C(=O)N[C@@H](CCC(=O)O)C(=O)O)cc1 [METHOTREXATE],0.023 µM,0.32,–,–,0.33,–

# Continued, in another order:
IC50 [1],Activity [3],Activity [5],Structure (SMILES),IC50 [2],Activity [4],Activity [6]
133 µM,–,–,COc1cc(C(C#Cc2cnc(N)nc2N)OC)cc(OC)c1OC (stereo unspecified),9.8 µM,–,–
> 1000 µM,–,–,COc1cc(/C=C/c2cnc(N)nc2N)cc(OC)c1OC,–,–,–
> 1000 µM,–,–,COc1cc(CCc2cnc(N)nc2N)cc(OC)c1OC,90.2 µM,–,–
–,0.32,–,COc1cc(Cc2cnc(N)nc2N)cc(OC)c1OC,–,0.33,–
86.1 µM,–,0.24,COc1cc(CC#Cc2cnc(N)nc2N)cc(OC)c1OC,21.7 µM,–,0.28
194 µM,–,–,COc1cc(C(O)C#Cc2cnc(N)nc2N)cc(OC)c1OC (stereo unspecified),–,–,–
